The IC50 is the concentration that gives 50% inhibition.

For one test, the system named is MCF7 cells. Kind of test: Cell morphology after treatment. The class given is cell-based, human.
A further test concerns MDA-MB-231 cells. The test can be described thus: PrestoBlue cytotoxicity assay. The format is cell-based. Particulars: Homo sapiens, MDA-MB-231, 24 h, read-out: IC50 Value MDA-MB-231. Summed up: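 Cells plated at 10,000 cells/well and incubated 24 h at 37°C, 5% CO2. MCF 10A were grown in MEBM to 70–80% confluency. Treated for 24 h with eight concentrations (250, 125, 62.5, 31.25, 15.625, 7.8125, 3.9, 1.95 µg/mL) in three parallel experiments, with cisplatin as positive control.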

In the case of `CC[C@H](CC[C@@H](C)[C@H]1CC[C@H]2[C@@H]3CC=C4C[C@@H](O)CC[C@]4(C)[C@H]3CC[C@]12C)C(C)C` [β-sitosterol], the “Cell morphology (apoptosis signs)” value in the test with MCF7 cells is recorded as “cell blebbing indicative of apoptotic process”. Moreover, the IC50 in the test on MDA-MB-231 cells was > 250 µg/mL.

Source of the values: paper PMC11844196 (Journal of Experimental Pharmacology, 2025).
